According to ChEMBL document CHEMBL1641365, “Synthesis, in vitro and in vivo preliminary evaluation of anti-angiogenic properties of some pyrroloazaflavones” (Bioorg Med Chem, 2011):
Activity calls are given as the source filed them. The rule behind the calls is not given here.

How the values were obtained:
[1] = tested on: HUVEC; assay: Growth inhibition of HUVEC cells after 20 hrs by MTT assay; type: cell-based; conditions: Homo sapiens
In short: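 Primary HUVECs, passages 2–4, were seeded at 2 × 10⁴ cells/cm². After 24 h they were exposed to a range of concentrations (10 to 10⁻⁵ µM). After 20 h, MTT (0.5 mg/mL) was read. IC50 is the concentration giving a 50% viability drop versus untreated cells; 10 µM was the top concentration. Values are means ± SD of at least three independent experiments.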

[2] = tested on: HUVEC; assay: Induction of apoptosis in HUVEC cells assessed as proapoptotic effect after 24 hrs by TUNEL assay; type: functional, cell-based; conditions: Homo sapiens
[3] = tested on: HUVEC; assay: Inhibition of growth factor-induced angiogenesis in HUVEC cells assessed as inhibition of cell migration at 10^-2 uM after 4 hrs by fluorescence microscopy; type: functional, cell-based; conditions: Homo sapiens
[4] = tested on: HUVEC; assay: Antiangiogenic activity against FGF2-induced in HUVEC cells assessed as inhibition of capillary-like formation at 10^-2 uM after 18 hrs by Matrigel assay; type: functional, cell-based; conditions: Homo sapiens
[5] = tested on: HUVEC; assay: Antiangiogenic activity against FGF2-induced in HUVEC cells assessed as inhibition of morphological change at 10^-2 uM after 18 hrs by capillary-like formation assay; type: functional, cell-based; conditions: Homo sapiens
[6] = tested on: Mus musculus; assay: Antiangiogenic activity against FGF2-induced C57/BL6 mouse assessed as inhibition of angiogenesis at 0.01 uM, sc after 7 days by Matrigel plug assay; type: functional, organism-based
In short: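 Matrigel with heparin, with or without FGF-2 200 ng/plug plus test agent 0.01 µM, injected subcutaneously into the dorsal area of C57/BL6 mice. Animals were killed after 7 days. Plugs were removed and steeped overnight at 4 °C in 0.1% Brij-35 in PBS. Hemoglobin content of the plugs was measured.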

[7] = tested on: HUVEC; assay: Antiangiogenic activity against FGF2-induced HUVEC assessed as inhibition of cell proliferation at 10^-3 uM after 24 hrs; type: functional, cell-based; conditions: Homo sapiens
[8] = tested on: HUVEC; assay: Inhibition of growth factor-induced angiogenesis in HUVEC cells assessed as inhibition of cell migration at 10^-3 uM after 4 hrs by fluorescence microscopy; type: functional, cell-based; conditions: Homo sapiens
[9] = tested on: HUVEC; assay: Antiangiogenic activity against FGF2-induced in HUVEC cells assessed as inhibition of capillary-like formation at 10^-3 uM after 18 hrs by Matrigel assay; type: functional, cell-based; conditions: Homo sapiens
[10] = tested on: HUVEC; assay: Antiangiogenic activity against FGF2-induced in HUVEC cells assessed as inhibition of morphological change at 10^-3 uM after 18 hrs by capillary-like formation assay; type: functional, cell-based; conditions: Homo sapiens
[11] = tested on: HUVEC; assay: Antiangiogenic activity against FGF2-induced in HUVEC cells assessed as inhibition of morphological change at 10^-3 uM after 18 hrs by capillary-like formation assay; conditions: Homo sapiens
[12] = tested on: HUVEC; assay: Antiangiogenic activity against FGF2-induced HUVEC assessed as inhibition of cell proliferation at 10^-5 uM after 24 hrs; type: functional, cell-based; conditions: Homo sapiens
[13] = tested on: HUVEC; assay: Inhibition of growth factor-induced angiogenesis in HUVEC cells assessed as inhibition of in cell migration at 10^-5 uM after 4 hrs by fluorescence microscopy; type: functional, cell-based; conditions: Homo sapiens
[14] = tested on: HUVEC; assay: Antiangiogenic activity against FGF2-induced in HUVEC cells assessed as inhibition of capillary-like formation at 10^-5 uM after 18 hrs by Matrigel assay; type: functional, cell-based; conditions: Homo sapiens
[15] = tested on: HUVEC; assay: Antiangiogenic activity against FGF2-induced HUVEC assessed as inhibition of cell proliferation at 10^-4 uM after 24 hrs; type: functional, cell-based; conditions: Homo sapiens
[16] = tested on: HUVEC; assay: Inhibition of growth factor-induced angiogenesis in HUVEC cells assessed as inhibition of cell migration at 10^-4 uM after 4 hrs by fluorescence microscopy; type: functional, cell-based; conditions: Homo sapiens
[17] = tested on: HUVEC; assay: Antiangiogenic activity against FGF2-induced in HUVEC cells assessed as inhibition of capillary-like formation at 10^-4 uM after 18 hrs by Matrigel assay; type: functional, cell-based; conditions: Homo sapiens
[18] = tested on: HUVEC; assay: Antiangiogenic activity against FGF2-induced HUVEC assessed as inhibition of cell proliferation at 10^-2 uM after 24 hrs; type: functional, cell-based; conditions: Homo sapiens

Compound | IC50 [1] | Activity [2] | inhibition [3] | Activity [4] | Activity [5] | Activity [6] | also measured
O=c1cc(-c2ccccc2)[nH]c2c1ccc1c2ccn1CC1CC1 | 4.2 µM | Active | Active | Active | inactive | Active | 
Cc1cc2c(ccc3c(=O)cc(-c4ccccc4)[nH]c32)[nH]1 | > 10 µM |  |  |  |  |  | 
O=[N+]([O-])c1cccc(-c2cc(O)c3ccc4[nH]ccc4c3n2)c1 | 0.45 µM | Active |  |  |  | Active | Activity [7]: Active; inhibition [8]: Active; Activity [9]: Active; Activity [10]: Active; Activity [11]: Active
O=c1cc(-c2ccc[nH]2)[nH]c2c1ccc1[nH]ccc12 | > 10 µM |  |  |  |  |  | 
CC[C@]1(O)C[C@@H]2CN(CCc3c([nH]c4ccccc34)[C@@](C(=O)OC)(c3cc4c(cc3OC)N(C)[C@H]3[C@@](O)(C(=O)OC)[C@H](OC(C)=O)[C@]5(CC)C=CCN6CC[C@]43[C@@H]65)C2)C1 [VINBLASTINE] | 0.049 µM |  |  |  |  |  | Activity [12]: Active; inhibition [13]: Active; Activity [14]: Active
Oc1cc(-c2ccccc2)nc2c1ccc1[nH]ccc12 | 0.043 µM | Active |  |  |  | Active | Activity [15]: Active; inhibition [16]: Active; Activity [17]: Active
Oc1cc(-c2cccs2)nc2c1ccc1[nH]ccc12 | > 10 µM |  |  |  |  |  | 
COc1cccc(-c2cc(O)c3ccc4[nH]ccc4c3n2)c1 | 5.8 µM | Active | Active |  |  |  | Activity [18]: Active
CCn1ccc2c3[nH]c(-c4ccccc4)cc(=O)c3ccc21 | 8.1 µM | Active | Active | Active | inactive |  | 
CCOC(=O)CCn1ccc2c3[nH]c(-c4ccccc4)cc(=O)c3ccc21 | 5.7 µM | Active | Active | Active | Active | Active | 
